Rows were chosen to be rich in hits. Some 3.4% of all compounds tested hit in one or more screens of this group.
MLL AF4-AF9 inh: MLL-AF4/AF9 protein interaction inhibition; P42568; AlphaScreen, biotin-AF4 peptide binding to FLAG-AF9; AID 651704; hit rate 0.47% among 350,000; inhibition, % at 10 µM;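 active means every replicate reaching a set inhibition limit, whatever the replicate mean, cut at about 25% in these data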;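 further: 0% = plate neutral control median and 100% = total signal loss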
SIRT5 inh: inhibitors of human sirtuin-5 desuccinylase | Purified SirT5, succinyl-peptide AMC, trypsin-coupled fluorescence | inhibition, % at 15 µM | hit rate 1.1% among 330,000 | AID 652115; in the data active means inhibition above about 15%
Ecoli rRNA inh: inhibits bacterial ribosomal RNA function over humanized ribosomes; AID 720706; E. coli WT GFP vs humanized-ribosome RFP mutants, fluorescence, 24 h; active compounds read low; DMSO median 0, no signal -100; hit rate 1.6% among 350,000; GFP signal change (wild-type ribosome), % (concentration not given with the values);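 active means significant combined selectivity score with lowered wild-type GFP, culture density cut under 30%, mutant RFP and density less affected; inactive means any of these conditions unmet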
S100A4 MyoIIA: inhibitors of human S100A4 binding to myosin IIA peptide; S100A4/TAMRA-MyoIIA peptide fluorescence polarization; inhibition, % at 10.7 µM; P26447; hit rate 0.14% among 360,000; AID 652163;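 active means mean inhibition of at least 70% across replicates, with every replicate also reaching that level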
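System – human S100A4 monomer protein, biochemical binding assay · Buffer or medium – Calcium-containing HEPES buffer, pH 7.2 · Timing – 5 min between mix addition and reading · Also added – TAMRA-labelled myosin IIA heavy-chain peptide probe, 5 nM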
E-selectin induc: induces E-selectin expression in human endothelial cells | HUVEC E-selectin immunofluorescence imaging; normalized: neutral wells 0, TNF-alpha wells 100 | hit rate 0.37% among 260,000 | activation, % at 7.58 µM | P16581 | AID 686992;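 active means mean E-selectin-positive cell signal at least 10% of the positive control, reached in at least 60% of replicates, without over 20% cell loss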
Target sequence (P16581 whole entry, looked up): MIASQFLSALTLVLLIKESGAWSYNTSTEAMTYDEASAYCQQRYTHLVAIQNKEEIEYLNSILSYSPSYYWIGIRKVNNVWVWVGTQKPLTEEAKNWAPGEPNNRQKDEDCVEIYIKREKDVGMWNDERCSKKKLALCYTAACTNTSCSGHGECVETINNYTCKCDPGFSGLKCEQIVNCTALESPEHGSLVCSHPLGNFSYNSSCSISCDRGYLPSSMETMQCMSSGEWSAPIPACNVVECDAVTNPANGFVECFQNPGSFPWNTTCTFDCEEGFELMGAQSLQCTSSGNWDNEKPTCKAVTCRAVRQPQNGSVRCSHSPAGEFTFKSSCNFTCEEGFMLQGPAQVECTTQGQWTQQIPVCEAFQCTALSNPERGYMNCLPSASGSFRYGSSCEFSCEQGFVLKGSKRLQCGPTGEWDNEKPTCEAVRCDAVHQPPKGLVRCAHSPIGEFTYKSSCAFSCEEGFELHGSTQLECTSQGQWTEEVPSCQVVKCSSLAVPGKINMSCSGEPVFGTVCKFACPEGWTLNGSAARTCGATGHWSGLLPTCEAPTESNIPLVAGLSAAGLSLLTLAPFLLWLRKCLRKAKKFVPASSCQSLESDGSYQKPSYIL
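Test system: HUVEC; input: 3,000 HUVEC/well; measured by: immunofluorescence imaging; read-out: % PE-positive cells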
ERAP1 inh: ERAP1 (human) enzyme inhibition. AID 652197. recombinant ERAP1, Leu-AMC fluorescence, 60 min. hit rate 0.15% among 340,000. inhibition, % at 10.7 µM;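 active means mean replicate inhibition of at least 30%, or all replicates individually reaching that 30% level; inactive means mean below 30% and not every replicate reaching it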;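 further: 0% = neutral control wells and 100% = L-leucinethiol positive control wells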
Starred values were filed as active, the others as inactive; / = not tested or not shown; ! = not confirmed by another sample.

SMILES	MLL AF4-AF9 inh	SIRT5 inh	Ecoli rRNA inh	S100A4 MyoIIA	E-selectin induc	ERAP1 inh
O=C(Nc1ccccc1)N1C[C@@H]2[C@H](c3ccccc31)[C@@H](CO)N2CC1CCCC1	-5	19*	-4	0	1	-2
O=C(C[C@@H]1C[C@H]2c3cc(NC(=O)Nc4ccccc4)ccc3O[C@H]2[C@@H](CO)O1)NCc1ccccn1	-1	-4	2	7	0	1
CCOc1cc(/C=C/c2cccc[n+]2C)ccc1O	-14	2	0	7	/	1
O=C(C[C@H]1C[C@@H]2c3cc(NS(=O)(=O)c4ccc(F)cc4)ccc3O[C@@H]2[C@@H](CO)O1)NCc1ccc(Oc2ccccc2)cc1	0	15*	-1	7	-1	0
Cc1cccc(C)c1-c1ccc(CN2C(CC(C)C)C(=O)N(Cc3cn(CC4CCCCC4)nn3)CCS2(=O)=O)cc1 (centres undefined)	0	-3	7	3	-2	-2
C[C@H]1CCCCO[C@H](CN(C)Cc2ccc(C(F)(F)F)cc2)[C@@H](C)CN([C@@H](C)CO)C(=O)c2cc(NS(=O)(=O)c3cccs3)ccc2O1	-4	16*	-6	-5	0	1
CO[C@H]1CN(C)C(=O)c2ccc(NC(C)=O)cc2OC[C@@H](C)N(C(=O)c2ccncc2)C[C@H]1C	-1	4	1	1	0	0
O=C(CC1CC1)Nc1ccc2c(c1)[C@H]1C[C@@H](CC(=O)NC3CCCCC3)O[C@@H](CO)[C@H]1O2	-2	-1	2	-4	0	2
CC(=O)N(C)C[C@@H]1Oc2ccc(NC(=O)NC(C)C)cc2CC(=O)N(C)C[C@@H]1C	/	/	2	/	/	/
Cc1ccc(-c2ccc3c(c2)O[C@H](CN(C)S(C)(=O)=O)[C@@H](C)CN([C@@H](C)CO)S3(=O)=O)cc1	1	-1	-5	0	0	-1
CC(=O)N1CCCCN2[C@H](CO)[C@H](c3ccc(C#Cc4ccccc4F)cc3)[C@H]2C1	1	0	-1	11	0	-2
CO[C@H]1CN(C)C(=O)c2ccc(NC(=O)Nc3ccccc3)cc2OC[C@@H](C)N(C(=O)CN(C)C)C[C@H]1C	6	-19	-3	-7	0	2
CCCCC(=O)NC(=S)Nc1cccc(NC(=O)c2ccccc2)c1	-1	-2	-19*	-6	/	-1
C[C@@H]1CN([C@H](C)CO)C(=O)c2cc(NS(=O)(=O)c3cn(C)cn3)ccc2O[C@H]1CN(C)C(=O)Nc1ccc(F)cc1	/	/	3	/	-3	/
C[C@@H]1CN([C@H](C)CO)S(=O)(=O)c2ccc(-c3cccc(F)c3)cc2O[C@H]1CN(C)S(=O)(=O)c1ccccc1	1	17*	2	4	0	0
Cc1onc(-c2ccccc2Cl)c1C(=O)Nc1nn[nH]n1	-3	-2	-31*	-23	/	-2
CC(c1ccccc1)C1OCC(C[N+]2(C)CCCCC2)O1 (centres undefined)	-4	-3	21	-3	3	15
C[C@@H]1CN([C@H](C)CO)S(=O)(=O)c2ccc(/C=C/c3ccccc3)cc2O[C@H]1CN(C)C(=O)NC1CCCCC1	8	25*	0	12	/	0
C=C1SC(Nc2c(C)cc(C)cc2C)=NC12CCCCC2	17	0	-50*	-23	0	-1
CCN1C(=O)Nc2cccc3cccc1c23	1	0	-13	-1	0	-1
CCNC(=S)N(CCc1c(C)[nH]c2ccc(C)cc12)Cc1cccnc1	9	-2	-4	-2	0	5
CCOC(=O)C1CCN(c2nc(N)c3c(N)nc(SCC(=O)O)cc3c2C#N)CC1	1	11	12	-8	/	31*
C[C@H]1CN([C@@H](C)CO)C(=O)CCCn2nncc2CO[C@H]1CN(C)S(=O)(=O)c1ccc2c(c1)OCCCO2	1	-2	-2	117*!	/	1
C[C@H]1CN([C@@H](C)CO)C(=O)c2c(c3ccccc3n2C)-c2ccccc2CO[C@H]1CN(C)S(=O)(=O)Cc1ccccc1	0	2	2	11	0	-3
CCOC(=O)c1ccccc1NC(=O)c1ccc2c(SCC(=O)O)c3c(nc2c1)CCCC3	0	22*	-10	-5	-1	-1
SMILES	MLL AF4-AF9 inh	SIRT5 inh	Ecoli rRNA inh	S100A4 MyoIIA	E-selectin induc	ERAP1 inh
O=C(COC(=O)c1cc(S(=O)(=O)N2CCCCC2)ccc1N1CCOCC1)NCCc1ccc(F)cc1	2	-3	-20*	-4	/	2
COc1cccc(/C=C/C(=O)Nc2ccc3nc4n(c(=O)c3c2)CCCC4)c1OC	1	-2	-23*	-3	/	1
C[C@H]1CN([C@@H](C)CO)C(=O)c2cc(-c3ccc(C#N)cc3)cnc2O[C@@H]1CN(C)Cc1ccccn1	-8	-6	5	5	0	-1
COc1ccc(NC(=O)Nc2ccc3c(c2)C(=O)N([C@H](C)CO)C[C@@H](C)[C@@H](CN(C)Cc2ccc(Cl)c(Cl)c2)O3)cc1	1	3	-4	-14	-1	0
O=C(O)CC(CCc1ccccc1)OC1OC(CO)C(O)C(O)C1O (centres undefined)	7	3	-2	13	/	32*
CC(C)NC(=O)N(C)C[C@H]1Oc2c(NC(=O)c3nc4ccccc4s3)cccc2C(=O)N([C@H](C)CO)C[C@@H]1C	-3	2	4	10	3	-1
CN(C)CC(=O)Nc1ccc2c(c1)[C@H]1C[C@@H](CC(=O)NCc3ccc4c(c3)OCO4)O[C@H](CO)[C@H]1O2	2	/	1	/	0	/
S=C(Nc1ccc(N2CCOCC2)cc1)Nc1ccc2snnc2c1	6	-6	-20*	1	/	0
O=C(C[C@H]1C[C@@H]2c3cc(NC(=O)C4CCC4)ccc3O[C@@H]2[C@@H](CO)O1)NCc1ccccc1	-2	-4	-4	7	-1	3
Cc1ccc(SC2=C[C@@]3(O)CC[C@@H](O)[C@@](Sc4ccc(C)cc4)(C2=O)[C@H]3O)cc1	-2	/	-25*	-3	0	/
CCOc1c(Br)cc(Br)cc1/C=C1\SC(N)=NC1=O	0	15*	-3	0	0	5
C[C@@H]1CN([C@@H](C)CO)C(=O)c2cc(/C=C/c3ccccc3)cnc2O[C@H]1CN(C)S(=O)(=O)c1cccs1	0	3	-3	94*	0	0
O=C(N/N=C/c1cn(-c2ccccc2)nc1-c1cccnc1)c1ccc(F)cc1	1	-2	-25*	-11	6	8
O=C(C[C@@H]1C=C[C@@H](NC(=O)c2ccncc2)[C@H](CO)O1)NCc1ccncn1	1	-4	-2	4	0	1
COc1ccccc1NC(=O)N1CCCCN2[C@H](CO)[C@H](c3ccc(C#CC4CC4)cc3)[C@H]2C1	12	4	/	-8	/	5
COc1ccccc1-c1cn(CC[C@@H]2CC[C@H](NC(=O)C3CCCCC3)[C@H](CO)O2)nn1	-3	0	-6	16	0	-3
